Test results taken from ChEMBL document CHEMBL1129933, “Tyrosine kinase inhibitors. 6. Structure-activity relationships among N- and 3-substituted 2,2'-diselenobis(1H-indoles) for inhibition of protein tyrosine kinases and comparative in vitro and in vivo studies against selected sulfur congeners” (J Med Chem, 1997).

Legend:
[1] = test system: MCF7; experiment: In vivo activity against human MCF-7 xenograft, tumor growth delay (T-C) at 12.0 mg/kg ip dose for 5-11 days; conditions: route intraperitoneal
[2] = target: Epidermal growth factor receptor (Mus musculus) (UniProt Q01279); experiment: Inhibition of epidermal growth factor receptor (EGFr) autophosphorylation
[3] = Inhibition of DNA synthesis; format: functional
Procedure, shortened: (§1)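 Log-phase cells were drug-treated for 2 h, then exposed for 2 h to 1 µM [methyl-3H]thymidine (DNA), [5-3H]uridine (RNA) or (S)-[4,5-3H]leucine (protein), each at 1 µCi/nmol. Cells were trypsinized into ice-cold 15% TCA, and precipitates were collected on glass-fibre filters, washed, and counted by scintillation.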

[4] = target: Platelet-derived growth factor receptor beta (Mus musculus, UniProt P05622); experiment: Inhibition of platelet-derived growth factor receptor (PDGFr) autophosphorylation; format: functional
Procedure, shortened: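 Swiss 3T3 fibroblasts were treated 2 h with a range of compound concentrations, then stimulated 5 min with growth factor. Receptor tyrosine phosphorylation was assessed by cell extraction and western blotting.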

[5] = test system: M5076; experiment: In vivo activity against murine M5076 sarcoma, weight change after 3.0 mg/kg ip dose at 4 hour intervals 3x a day for 9 days; format: functional, Mus musculus; conditions: route intraperitoneal
Procedure, shortened: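 M5076 sarcoma was serially transplanted in C57BL/6 mice and tested in B6C3F1 mice (18-22 g) given ip q4h ×3 daily for 9 days. Weight change was taken as the maximum treatment-related weight loss in the growth-delay assay.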

[6] = test system: Colon 26; experiment: In vivo activity against murine colon 26, net cell kill at 0.75 mg/kg ip dose at 4 hour intervals 3x a day for 9 days; format: functional, Mus musculus; conditions: route intraperitoneal
Procedure, shortened: (§2)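 Colon 26 was passaged in BALB/c mice; tested in CD2F1 mice (18-22 g, randomized) implanted on day 0 ip with counted cells or sc with fragments. Dosing was ip bolus, daily or q4h ×3 daily, by average cage weight. Vehicle was distilled H2O or 10% DMA in 50 mM lactic acid, pH 4.0. Net cell kill = log tumor-burden reduction between first and last treatments.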

[7] = target: T1, Epidermal growth factor receptor (Homo sapiens, UniProt P00533); experiment: Inhibition of epidermal growth factor receptor (EGFr) using ATP substrate
Procedure, shortened: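 EGFr came from membrane vesicles shed by human A431 carcinoma cells. Activity was measured as 32P-phosphate transfer from ATP into a TCA-precipitable glutamate/tyrosine (4:1) random copolymer. ATP or peptide polymer substrate was varied. Ki was obtained by nonlinear regression with Cleland's equations, comparing slope and intercept determinations to assign the inhibition type.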

[8] = test system: C6; experiment: In vivo activity against C6 glioma xenograft, tumor growth delay (T-C, days) at 5 mg/kg ip dose for 9 days; conditions: route intraperitoneal
[9] = test system: B16; experiment: In vivo activity against murine B16 melanoma, weight change after 0.75 mg/kg ip dose at 4 hour intervals 3x a day for 9 days; format: functional, Mus musculus; conditions: route intraperitoneal
Procedure, shortened: (§3)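 Murine tumours were maintained by serial transplantation (~30 mg fragments every 2 weeks): B16 in C57BL/6 and colon 26 in BALB/c. They were tested in F1 hosts, B6C3F1 for B16 and CD2F1 for colon 26, weighing 18-22 g. Treatment was ip daily or q4h ×3 for 9 days. Weight change was the difference between mean group weights on the last and first treatment days, from life-span assays.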

[10] = test system: MCF7; experiment: In vivo activity against human MCF-7 xenograft, weight change after 3.0 mg/kg ip dose at 4 hour intervals 3x a day for 5-11 days; format: functional, organism-based; design: dose 3 mg/kg
Procedure, shortened: (§4)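 MCF-7 breast carcinoma xenografts were serially passaged in nude mice (NCr nu/nu) and implanted in randomized 18-22 g mice on day 0. Dosing was ip bolus, either daily or q4h ×3 daily, with vehicle of distilled H2O or 10% DMA in 50 mM lactic acid buffer, pH 4.0. Weight change was taken as the maximum treatment-related loss.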

[11] = test system: Colon 26; experiment: In vivo activity against murine colon 26, weight change after 0.75 mg/kg ip dose at 4 hour intervals 3x a day for 9 days; format: functional, Mus musculus; conditions: route intraperitoneal
Procedure, shortened: as §3

[12] = target: Fibroblast growth factor receptor (Mus musculus, UniProt P21803+Q03142+P16092+Q61851); experiment: Inhibition of fibroblast growth factor (bFGF)-mediated autophosphorylation of FGF-R in Swiss 3T3 mouse fibroblasts; format: functional
Procedure, shortened: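 Swiss 3T3 fibroblasts were treated 2 h with a range of compound concentrations, then stimulated for 5 min with growth factor (bFGF). Receptor tyrosine phosphorylation was read by extraction and western blotting.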

[13] = test system: B16; experiment: In vivo activity against murine B16 melanoma, percent treated/control tumor mass at 0.75 mg/kg ip dose at 4 hour intervals 3x a day for 9 days; format: functional, Mus musculus; conditions: route intraperitoneal
Procedure, shortened: as §3

[14] = test system: B16; experiment: In vivo activity against murine B16 melanoma, net cell kill at 3.0 mg/kg ip dose for 9 days; format: functional, Mus musculus; conditions: route intraperitoneal
Procedure, shortened: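 Tumors were passaged in C57BL/6 mice; B6C3F1 mice (18-22 g, randomized) were implanted on day 0 ip with counted tumor cells or sc with fragments. Dosing was ip bolus, daily or q4h ×3 daily, by average cage weight. Vehicle was distilled H2O or 10% DMA in 50 mM lactic acid buffer, pH 4.0. Net cell kill = log reduction in tumor burden between first and last treatments.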

[15] = test system: Colon 26; experiment: In vivo activity against murine colon 26 tumor, net cell kill at 1.5 mg/kg ip dose for 9 days; format: functional, Mus musculus; conditions: route intraperitoneal
Procedure, shortened: as §2

[16] = test system: A-431; experiment: In vivo activity against human A431 epidermoid xenograft, net cell kill at 10 mg/kg administered subcutaneously for 9-15 days; format: functional; conditions: route subcutaneous
Procedure, shortened: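 Nude mice (NCr nu/nu), 18-22 g, randomized, implanted sc in the right axilla with serially passaged A431 tumor fragments on day 0. Dosing was by ip bolus or continuous sc Alzet miniosmotic pump infusion, by average cage weight. Vehicle was distilled H2O or 10% DMA in 50 mM lactic acid buffer, pH 4.0, depending on compound. Net cell kill = net log reduction in tumor burden between first and last treatments.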

[17] = test system: B16; experiment: In vivo activity against murine B16 melanoma, percent treated/control tumor mass at 3.0 mg/kg ip dose for 9 days; format: functional, Mus musculus; conditions: route intraperitoneal
Procedure, shortened: as §3

[18] = test system: MCF7; experiment: In vivo activity against human MCF-7 xenograft, tumor growth delay (T-C) at 3.0 mg/kg ip dose at 4 hour intervals 3x a day for 5-11 days; conditions: route intraperitoneal
[19] = Inhibition of RNA synthesis; format: functional
Procedure, shortened: as §1

[20] = test system: A-431; experiment: In vivo activity against human A431 epidermoid xenograft, weight change after 9 mg/kg sc dose for 1-27 days; format: functional, organism-based; design: dose 9 mg/kg
Procedure, shortened: (§5)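 Nude mice (NCr nu/nu, 18-22 g) bearing sc A431 fragments in the right axilla (day 0) received continuous sc infusion from an Alzet miniosmotic pump implanted under ketamine-xylazine. Pumps were removed or replaced under lidocaine-epinephrine for longer therapy, in 7-day and 27-day studies. Daily dose was the maximum deliverable without significant precipitation. Weight change was taken as the maximum treatment-related loss.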

[21] = test system: Colon 26; experiment: In vivo activity against murine colon 26, percent treated/control tumor mass at 0.75 mg/kg ip dose at 4 hour intervals 3x a day for 9 days; format: functional, Mus musculus; conditions: route intraperitoneal
Procedure, shortened: as §3

[22] = test system: A-431; experiment: In vivo activity against human A431 epidermoid xenograft, weight change after 10 mg/kg sc dose for 9-15 days; format: functional; conditions: route subcutaneous
Procedure, shortened: as §5

[23] = target: T1, Epidermal growth factor receptor; experiment: Inhibition of epidermal growth factor receptor (EGFr)
[24] = test system: MCF7; experiment: In vivo activity against human MCF-7 xenograft, weight change after 12.0 mg/kg ip dose for 5-11 days; format: functional; conditions: route intraperitoneal
Procedure, shortened: as §4

T1 sequence (P00533 whole entry): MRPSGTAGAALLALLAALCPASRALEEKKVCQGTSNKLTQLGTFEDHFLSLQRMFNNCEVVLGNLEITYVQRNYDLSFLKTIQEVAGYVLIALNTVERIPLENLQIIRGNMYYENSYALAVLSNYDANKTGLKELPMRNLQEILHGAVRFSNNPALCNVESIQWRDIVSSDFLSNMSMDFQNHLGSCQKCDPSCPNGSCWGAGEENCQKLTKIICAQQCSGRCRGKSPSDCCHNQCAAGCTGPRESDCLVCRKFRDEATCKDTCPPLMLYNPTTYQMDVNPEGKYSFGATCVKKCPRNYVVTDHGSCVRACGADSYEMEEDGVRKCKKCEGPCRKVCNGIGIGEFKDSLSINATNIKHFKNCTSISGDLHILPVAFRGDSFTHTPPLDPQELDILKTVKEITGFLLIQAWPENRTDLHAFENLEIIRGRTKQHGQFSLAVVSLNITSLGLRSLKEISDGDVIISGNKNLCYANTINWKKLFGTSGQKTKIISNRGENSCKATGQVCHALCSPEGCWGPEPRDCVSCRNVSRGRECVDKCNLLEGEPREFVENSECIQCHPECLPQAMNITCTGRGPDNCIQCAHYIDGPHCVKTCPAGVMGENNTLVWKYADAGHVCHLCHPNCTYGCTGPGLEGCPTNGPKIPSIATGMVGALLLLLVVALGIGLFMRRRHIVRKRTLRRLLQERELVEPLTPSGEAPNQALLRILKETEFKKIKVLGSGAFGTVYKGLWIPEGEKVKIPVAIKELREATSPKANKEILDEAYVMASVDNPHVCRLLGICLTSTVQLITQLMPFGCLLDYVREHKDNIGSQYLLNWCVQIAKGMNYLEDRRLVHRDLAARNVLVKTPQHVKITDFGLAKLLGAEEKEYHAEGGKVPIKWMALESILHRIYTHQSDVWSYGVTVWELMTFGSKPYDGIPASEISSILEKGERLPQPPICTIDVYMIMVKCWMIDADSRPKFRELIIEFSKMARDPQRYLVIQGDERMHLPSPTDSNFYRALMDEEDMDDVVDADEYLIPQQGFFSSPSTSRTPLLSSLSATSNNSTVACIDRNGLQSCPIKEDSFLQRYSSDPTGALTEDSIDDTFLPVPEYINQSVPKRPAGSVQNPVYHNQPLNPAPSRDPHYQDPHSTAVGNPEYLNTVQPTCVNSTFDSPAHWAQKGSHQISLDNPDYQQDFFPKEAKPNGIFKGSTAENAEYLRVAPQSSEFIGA
Epidermal growth factor receptor (Mus musculus), sequence (Q01279 whole entry, looked up): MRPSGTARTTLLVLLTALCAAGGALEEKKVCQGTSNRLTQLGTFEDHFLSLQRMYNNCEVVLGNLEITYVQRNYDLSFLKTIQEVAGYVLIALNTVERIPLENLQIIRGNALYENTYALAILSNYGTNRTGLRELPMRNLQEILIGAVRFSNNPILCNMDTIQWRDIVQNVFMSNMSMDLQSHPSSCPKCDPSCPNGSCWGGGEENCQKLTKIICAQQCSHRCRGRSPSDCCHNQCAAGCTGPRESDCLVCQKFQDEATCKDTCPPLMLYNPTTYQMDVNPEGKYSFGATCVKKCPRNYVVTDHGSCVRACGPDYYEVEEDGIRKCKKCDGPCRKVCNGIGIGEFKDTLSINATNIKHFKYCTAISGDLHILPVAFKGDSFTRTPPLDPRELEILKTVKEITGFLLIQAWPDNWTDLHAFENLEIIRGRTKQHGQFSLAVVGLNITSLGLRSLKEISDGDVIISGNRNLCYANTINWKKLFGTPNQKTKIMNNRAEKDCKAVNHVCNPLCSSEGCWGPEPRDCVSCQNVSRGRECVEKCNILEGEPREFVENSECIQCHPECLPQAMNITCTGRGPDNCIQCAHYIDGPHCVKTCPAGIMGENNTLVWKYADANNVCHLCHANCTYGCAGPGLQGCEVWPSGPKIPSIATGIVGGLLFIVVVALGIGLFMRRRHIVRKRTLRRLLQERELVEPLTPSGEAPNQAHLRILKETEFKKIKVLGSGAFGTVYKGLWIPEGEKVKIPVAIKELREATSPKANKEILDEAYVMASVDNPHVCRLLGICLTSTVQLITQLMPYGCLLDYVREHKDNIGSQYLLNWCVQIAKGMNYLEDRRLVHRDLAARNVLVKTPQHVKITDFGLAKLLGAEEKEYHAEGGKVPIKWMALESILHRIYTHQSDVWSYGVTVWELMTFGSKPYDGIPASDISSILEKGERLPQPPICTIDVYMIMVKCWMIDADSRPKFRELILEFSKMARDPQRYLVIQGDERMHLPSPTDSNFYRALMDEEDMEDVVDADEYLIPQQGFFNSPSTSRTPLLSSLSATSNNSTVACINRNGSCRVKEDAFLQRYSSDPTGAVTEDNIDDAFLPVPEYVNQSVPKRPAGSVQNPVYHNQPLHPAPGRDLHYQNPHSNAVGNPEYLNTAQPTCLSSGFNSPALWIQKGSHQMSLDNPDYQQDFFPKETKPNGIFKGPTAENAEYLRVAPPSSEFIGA
Platelet-derived growth factor receptor beta, sequence (P05622 whole entry): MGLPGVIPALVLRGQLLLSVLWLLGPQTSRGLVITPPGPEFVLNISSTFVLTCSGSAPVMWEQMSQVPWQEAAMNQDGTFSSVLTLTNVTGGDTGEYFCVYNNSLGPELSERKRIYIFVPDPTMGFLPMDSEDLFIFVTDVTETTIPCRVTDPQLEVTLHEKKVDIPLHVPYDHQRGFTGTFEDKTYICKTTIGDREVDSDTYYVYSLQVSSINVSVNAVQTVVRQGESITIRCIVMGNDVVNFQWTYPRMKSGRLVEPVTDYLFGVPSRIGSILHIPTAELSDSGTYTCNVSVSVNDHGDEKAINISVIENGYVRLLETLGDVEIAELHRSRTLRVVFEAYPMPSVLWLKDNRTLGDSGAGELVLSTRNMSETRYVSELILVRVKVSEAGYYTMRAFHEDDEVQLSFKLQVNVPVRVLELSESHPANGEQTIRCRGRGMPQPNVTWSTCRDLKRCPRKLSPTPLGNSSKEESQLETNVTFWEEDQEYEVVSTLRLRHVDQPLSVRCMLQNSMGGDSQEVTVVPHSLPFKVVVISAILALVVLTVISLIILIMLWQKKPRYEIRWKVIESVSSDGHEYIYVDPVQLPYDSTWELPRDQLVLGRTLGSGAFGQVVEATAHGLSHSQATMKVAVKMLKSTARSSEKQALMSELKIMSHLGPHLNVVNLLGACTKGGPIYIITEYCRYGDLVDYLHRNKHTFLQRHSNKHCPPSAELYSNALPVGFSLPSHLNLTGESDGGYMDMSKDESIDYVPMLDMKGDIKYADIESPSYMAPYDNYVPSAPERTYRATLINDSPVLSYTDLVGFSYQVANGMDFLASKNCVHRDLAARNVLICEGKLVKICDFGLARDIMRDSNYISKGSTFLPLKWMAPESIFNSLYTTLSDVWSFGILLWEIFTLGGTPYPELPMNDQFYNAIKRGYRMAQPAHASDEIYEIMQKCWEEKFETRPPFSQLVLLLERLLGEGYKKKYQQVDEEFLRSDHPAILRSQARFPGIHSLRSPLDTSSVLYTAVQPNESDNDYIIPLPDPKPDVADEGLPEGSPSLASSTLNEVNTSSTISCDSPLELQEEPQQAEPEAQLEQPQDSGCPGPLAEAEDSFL

## NC(Cc1c(SSc2[nH]c3ccccc3c2CC(N)C(=O)NCc2ccccc2)[nH]c2ccccc12)C(=O)NCc1ccccc1 (centres undefined)
[1]
  T-C: 0 days
[2]
  IC50: > 100 µM
[3]
  IC50: 2.5 µM
[4]
  IC50: 6.2 µM
[5]
  Weight change: -0.5 g
[6]
  Net cell kill: -0.2 log10
[7]
  Ki: 19.4 µM
[8]
  T-C: 0 days
[9]
  Weight change: 1.1 g
[10]
  Weight change: Weight gain
[11]
  Weight change: 0.8 g
[12]
  IC50: 2.3 µM
[13]
  T/C: 99%
[14]
  Net cell kill: -1.3 log10
[15]
  Net cell kill: -0.3 log10
[16]
  Net cell kill: -0.2 log10
[17]
  T/C: 100%
[18]
  T-C: 1 days
[19]
  IC50: 2 µM
[20]
  Weight change: Weight gain
[21]
  T/C: 119%
[22]
  Weight change: -1.2 g
[23]
  IC50: 7.4 µM
[24]
  Weight change: -0.4 g
